Bioassay records deposited in PubChem BioAssay by The Scripps Research Institute Molecular Screening Center.
SIAE inh – human SIAE inhibitors, primary screen, biochemical, fluorescence polarization, FP-Rh probe, 1536-well HTS; Sialate O-acetylesterase (Homo sapiens), Q9HAT2; SIAE FP-Rh probe binding; inhibition, % at 9.66 µM; hit rate 0.69% among 370,000; AID 1053197, 2014;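 active = inhibition above a cutoff: mean of compounds within the control limits plus 3 SD of those, cut at about 17% in these data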;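 also: 0% = plate median of compound wells and 100% = probe without SIAE protein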
TCR CD3 inh – inhibitors of human TCR-CD3 interaction, primary screen, biochemical, fluorescence, TAMRA-labeled TCR probe; hit rate 0.37% among 360,000; T-cell receptor (TCR); inhibition, % at 9.4 µM;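 also: recombinant mutant TCR 2C K166C tagged with TAMRA read by polarization; 0% = receptor in buffer alone and 100% = receptor with positive control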
HTRA1 inh – HTRA1 serine protease inhibitors, primary screen, biochemical, fluorescence polarization, HTS; inhibition, % at 5.96 µM; hit rate 0.5% among 340,000; Q92743; recombinant HTRA1, FP-rhodamine activity-based probe; in the data active = inhibition above about 36%;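 also: 0% = enzyme with DMSO and 100% = wells lacking enzyme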
pPAFAH inh – pPAFAH enzyme inhibitors, primary screen, biochemical, fluorescence polarization, human. recombinant pPAFAH, FP-rhodamine probe fluorescence polarization. Platelet-activating factor acetylhydrolase (Homo sapiens), Q13093. hit rate 1.5% among 330,000. AID 463082, 2010. inhibition, % at 3.39 µM;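 active = inhibition above the mean inhibition across the screen plus 3 SD, cut at about 25% in these data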;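 also: inhibitors block binding of the rhodamine activity-based probe so polarization drops; 0% = enzyme with DMSO and 100% = wells lacking pPAFAH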
ABHD4 inh – ABHD4 inhibitors, primary screen, biochemical, fluorescence polarization, mouse | (Lyso)-N-acylphosphatidylethanolamine lipase (Mus musculus), Q8VD66 | purified mABHD4, FP-Rh probe fluorescence polarization | inhibition, % at 8.92 µM | hit rate 0.54% among 370,000 | AID 720543, 2013;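 active = inhibition exceeding the mean over every tested compound plus 3 SD, cut at about 30% in these data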;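 also: 0% = plate median of compound wells and 100% = S159A mutant with DMSO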
Target sequence (Q8VD66 whole entry, looked up): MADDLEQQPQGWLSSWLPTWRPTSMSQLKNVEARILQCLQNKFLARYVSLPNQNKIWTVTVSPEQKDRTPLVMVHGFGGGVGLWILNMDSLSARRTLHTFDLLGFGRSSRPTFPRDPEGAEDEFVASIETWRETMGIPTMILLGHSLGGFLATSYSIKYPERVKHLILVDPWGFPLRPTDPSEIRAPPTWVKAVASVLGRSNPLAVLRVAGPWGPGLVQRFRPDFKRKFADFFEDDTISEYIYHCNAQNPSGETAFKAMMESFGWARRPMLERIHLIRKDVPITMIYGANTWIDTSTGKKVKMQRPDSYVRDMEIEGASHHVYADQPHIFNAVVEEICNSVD
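Test system: mABHD4 protein | Buffer or medium: HEPES pH 7.0 buffer, 150 mM NaCl, 0.01% Pluronic F-127 | Probe or stimulus: FP-Rh fluorescent activity-based probe, added after compound pre-incubation | Timing: Pre-incubation 45 min, probe exposure 60 min, at 25 °C | Technique: Fluorescence polarization, excitation 525 nm, emission 598 nm, BODIPY TMR filters | Repeats: Single well per compound (singlicate)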
BSA probe FL – compounds interfering with TAMRA-BSA probe, counter-screen for TCR-CD3 interaction inhibitor project, biochemical, fluorescence, TAMRA-labeled BSA; inhibition, % at 9.4 µM; shares compounds with TCR CD3 inh; hit rate 10% among 1,200; TAMRA-labeled BSA probe fluorescence counterscreen; in the data active = inhibition above about 23%;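 also: 0% = buffer low control and 100% = reference high control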
TCR-CD3 inh conf – TCR-CD3 interaction inhibitors, retest, confirmation, biochemical, fluorescence, TAMRA-labeled TCR probe; shares compounds with TCR CD3 inh; TAMRA-labeled TCR probe fluorescence binding assay; inhibition, % at 9.4 µM; hit rate 48% among 1,200; AID 652036, 2013
Starred values were filed as active, the others as inactive; nt = not tested or not shown. This is a sample that favours compounds with a hit; in the whole collection about 2.3% have one here. Rule as the data show it, unless noted: active = inhibition above about 19%; inactive = the rest.

SMILES | SIAE inh | TCR CD3 inh | HTRA1 inh | pPAFAH inh | ABHD4 inh | BSA probe FL | TCR-CD3 inh conf
CC(NCc1ccco1)C(=O)N1CCN(Cc2ccccc2F)CC1 (stereo not drawn) | -5 | nt | nt | nt | -2 | nt | nt
COc1cccc(O[C@H]2C=C[C@@H](c3ccccc3)O[C@@H]2CO)c1 | -1 | nt | nt | nt | -3 | nt | nt
Nc1sccc1C(=O)N1CCN(c2ccccc2)CC1 | 9 | -7 | nt | nt | 8 | nt | nt
CC(C)Cc1nc2oc3c(=O)[nH]cnc3c2c2c1CCCC2 | -3 | 3 | 6 | -1 | 5 | nt | nt
COC(=O)[C@]12C[C@H](CC(=O)N3CCSCC3)C(=O)N(Cc3cccc4ccccc34)C1=C[C@H](C(C)C)O[C@@H]2C1CC1 | 3 | nt | nt | nt | -4 | nt | nt
NC(=O)C1=CN([C@@H]2O[C@H](COP(=O)(O)OP(=O)(O)OC[C@H]3O[C@@H](n4cnc5c(N)ncnc54)[C@H](O)[C@@H]3O)[C@@H](O)[C@H]2O)C=CC1 | 1 | nt | nt | nt | 15 | nt | nt
CCCCC(=O)N1CCC(NS(=O)(=O)c2ccc3c(c2)CCN3C(C)=O)CC1 | -3 | nt | nt | nt | -5 | nt | nt
Cc1nc(S/C(=C/c2ccc(-c3ccc(C(=O)O)cc3)o2)C(=O)O)n[nH]1 | -16 | 68* | 1 | 33* | 22 | -7 | 51*
CCOC(=O)c1c(C)[nH]c(C(=O)C(C)OC(=O)c2ccc(NC(=O)CC#N)cc2)c1C (stereo not drawn) | -54 | 52* | -60 | 12 | -18 | 5 | 6
CCC(=O)Nc1ccc(NC(=S)NC(=O)/C=C/c2ccco2)cc1 | 14 | -2 | -4 | 9 | 14 | nt | nt
OC(c1ccccc1)(c1ccccc1)C1CCN(CCCOc2ccc(-c3cccnc3)cc2)CC1 | 0 | 0 | nt | nt | 1 | nt | nt
COC(=O)c1ccccc1NC(=S)NC(=O)c1ccc2c(c1)OCO2 | 3 | 45* | 3 | nt | 3 | -1 | -1
O=C(CCc1ccccc1)N[C@H]1[C@H](OC(=O)c2ccco2)CCC[C@@]12C(=O)N(Cc1ccccc1)c1ccccc12 | -7 | nt | nt | nt | -8 | nt | nt
O=c1nc2c(O)cccn2c2c1c(=O)[nH]c1ccccc12 | 3 | 54* | 17 | nt | 0 | -11 | 13
CN=c1c([N+](=O)[O-])nn(-c2ccc3c(c2)OCCO3)n1O | 9 | 64* | -5 | 3 | -2 | 0 | 2
OC[C@@H](O)C(O)[C@@H](O)CO (stereo partly drawn) | -2 | 47* | nt | nt | 7 | 1 | 0
O=C(c1cccc(Cl)c1)N1CCCc2ccccc21 | -3 | 28* | -2 | 10 | -1 | 28* | 16
O=C(O)c1ccccc1N/N=C/C1=C(N2CCOCC2)C(=C\c2ccccc2)/CC1 | 8 | 20* | 12 | 20 | 29 | -10 | -2
COCCNC(=O)CSCc1nc(-c2ccc(SC)cc2)oc1C | -1 | 33* | 4 | 11 | -5 | 8 | 3
CCCCNC(=O)c1ccc2c(SCC(=O)O)c3c(nc2c1)CCCC3 | -7 | 4 | 0 | 6 | -9 | nt | nt
CC(=O)c1ccc(NC(=O)COC(=O)c2c3c(nc4ccccc24)/C(=C\c2cccs2)CCC3)cc1 | -104 | 65* | -87 | -20 | -42 | 22 | 40*
CN(CCO)C1CN(Cc2cn(Cc3ccccc3F)nn2)S(=O)(=O)C1 (stereo not drawn) | -1 | nt | nt | nt | 15 | nt | nt
CN(CC(=O)Nc1ccc(F)cc1)C(=O)COC(=O)c1ccc(=O)n(Cc2ccccc2)n1 | 3 | 87* | -1 | 29* | 27 | 2 | 3
COCCNC(=S)N(C)[C@H]1C[C@H]2c3[nH]c4c(-c5ccc6c(c5)OCO6)cccc4c3CCN2C[C@H]1[C@H](C)O | 2 | nt | nt | nt | 8 | nt | nt
Cc1ccc(CNc2ccc(N3CCOCC3)cc2)cc1 | 10 | 4 | 35 | 9 | 19 | nt | nt
SMILES | SIAE inh | TCR CD3 inh | HTRA1 inh | pPAFAH inh | ABHD4 inh | BSA probe FL | TCR-CD3 inh conf
Cn1c(=O)c(-c2cc(=O)[nH][nH]2)c(O)c2ccccc21 | 5 | 19* | nt | 3 | 13 | -9 | 17
COc1ccc(-c2cn3cc(C(=O)NN)ccc3n2)cc1 | -4 | 21* | 5 | 7 | 0 | 0 | -2
Cc1ccc2[nH]c(C(=O)N/N=C/c3ccccc3O)c(C)c2c1 | 9 | 20* | 25 | 15 | 13 | -6 | 19
Nc1[nH]c(C(=O)c2ccccc2)c(-c2ccc(F)cc2)c1C(=O)NCCc1c[nH]c2ccccc12 | 9 | -7 | nt | nt | 20 | nt | nt
CCCCNc1c(-c2ccc(SC(C)CC)c(OC)c2)nc2ccc(Cl)cn12 (stereo not drawn) | -2 | -1 | -22 | 11 | 14 | nt | nt
N#CC1=C2N=C(N)c3ccccc3N2C2=C(C(=O)CCC2)C1c1ccc(F)cc1 (stereo not drawn) | 3 | -3 | -5 | 3 | 8 | nt | nt
COc1cc(NS(=O)(=O)c2ccc(NC(C)=O)cc2)nc(OC)n1 | 0 | 2 | 5 | -1 | 1 | nt | nt
O=S(=O)(Nc1cccc2ncccc12)c1cccc(C(F)(F)F)c1 | 1 | 20* | -4 | 2 | -42 | 3 | 8
CC(=O)Nc1cc(-c2ccccc2N(C)C)cn2c(-c3ccccc3)cnc12 | 6 | 5 | nt | nt | 6 | nt | nt
COc1cc(OC)c(N(C)S(=O)(=O)c2cccc(C(=O)Nc3nnc(C4CC4)s3)c2)cc1Cl | -17 | 21* | -8 | 2 | -11 | 7 | 4
O=C(Nc1ccc(Cl)c(Cl)c1)O/N=C/c1ccncc1 | -121 | 42* | -81 | -35 | -45 | 10 | 20*
Cn1c(=O)cc(OCCCC(=O)Nc2cc(Br)ccn2)c2ccccc21 | 1 | nt | nt | nt | -1 | nt | nt
CSCCC(NS(=O)(=O)Cc1ccccc1)C(=O)NNc1ccccc1 (stereo not drawn) | 2 | 3 | nt | nt | 7 | nt | nt
CCCCNC(=O)C1(C)CCCCN1C(=O)c1c(C)noc1C (stereo not drawn) | -1 | 1 | nt | nt | -2 | nt | nt
CCC(=O)NNC(=O)c1c(O)c2ccccc2[nH]c1=O | -1 | 33* | -4 | -2 | 3 | -4 | 24*
COc1ccc(S(=O)(=O)N(C)C[C@H]2Oc3ccc(NC(=O)Nc4ccc(C(F)(F)F)cc4)cc3C(=O)N([C@H](C)CO)C[C@@H]2C)cc1 | -201 | 34* | -113 | -40 | -109 | 24* | 47*
Cc1cccn2c(=O)c3cc(C(N)=S)c(=N)n(CCCN4CCOCC4)c3nc12 | 2 | 22* | 14 | 1 | 0 | -6 | 9
